# Data reported in ChEMBL document CHEMBL3864121, “Development of ebsulfur analogues as potent antibacterials against methicillin-resistant Staphylococcus aureus” (Bioorg Med Chem, 2016).
# What was measured:
# Staphylococcus aureus [1] = experiment: Antibacterial activity against methicillin-sensitive Staphylococcus aureus ATCC 6538 measured after overnight incubation by broth double-dilution method; type: functional
# Outline: (§1)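 MIC by broth double-dilution in liquid Mueller-Hinton medium. Values are reported in µg/mL.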
# Staphylococcus aureus [2] = experiment: Antibacterial activity against methicillin-sensitive Staphylococcus aureus ATCC 25923 measured after overnight incubation by broth double-dilution method; type: functional; outline: as §1
# Staphylococcus aureus [3] = experiment: Antibacterial activity against methicillin-sensitive Staphylococcus aureus ATCC 29213 measured after overnight incubation by broth double-dilution method; type: functional; outline: as §1
# Staphylococcus aureus [4] = experiment: Antibacterial activity against methicillin-resistant Staphylococcus aureus ATCC 33591 measured after overnight incubation by broth double-dilution method; type: functional; outline: as §1
# Staphylococcus aureus [5] = experiment: Antibacterial activity against methicillin-resistant Staphylococcus aureus 1 measured after overnight incubation by broth double-dilution method; type: functional; outline: as §1
# Staphylococcus aureus [6] = experiment: Antibacterial activity against methicillin-resistant Staphylococcus aureus 2 measured after overnight incubation by broth double-dilution method; type: functional; outline: as §1
# Staphylococcus aureus [7] = experiment: Antibacterial activity against methicillin-resistant Staphylococcus aureus BRS3 measured after overnight incubation by broth double-dilution method; type: functional; outline: as §1
# Staphylococcus aureus [8] = experiment: Antibacterial activity against methicillin-resistant Staphylococcus aureus C1 measured after overnight incubation by broth double-dilution method; type: functional; outline: as §1
# Staphylococcus aureus [9] = experiment: Antibacterial activity against methicillin-resistant Staphylococcus aureus C2 measured after overnight incubation by broth double-dilution method; type: functional; outline: as §1
# Staphylococcus aureus [10] = experiment: Antibacterial activity against methicillin-resistant Staphylococcus aureus C7 measured after overnight incubation by broth double-dilution method; type: functional; outline: as §1
# Staphylococcus aureus [11] = experiment: Antibacterial activity against methicillin-resistant Staphylococcus aureus C14 measured after overnight incubation by broth double-dilution method; type: functional; outline: as §1
# Staphylococcus aureus [12] = experiment: Antibacterial activity against methicillin-resistant Staphylococcus aureus C16 measured after overnight incubation by broth double-dilution method; type: functional; outline: as §1
# Staphylococcus aureus [13] = experiment: Antibacterial activity against methicillin-resistant Staphylococcus aureus C19 measured after overnight incubation by broth double-dilution method; type: functional; outline: as §1
# Staphylococcus aureus [14] = experiment: Antibacterial activity against methicillin-resistant Staphylococcus aureus G1 measured after overnight incubation by broth double-dilution method; type: functional; outline: as §1
# Staphylococcus aureus [15] = experiment: Antibacterial activity against methicillin-resistant Staphylococcus aureus G6 measured after overnight incubation by broth double-dilution method; type: functional; outline: as §1
# Staphylococcus aureus [16] = experiment: Antibacterial activity against methicillin-resistant Staphylococcus aureus G12 measured after overnight incubation by broth double-dilution method; type: functional; outline: as §1
# Staphylococcus aureus [17] = experiment: Antibacterial activity against methicillin-resistant Staphylococcus aureus G14 measured after overnight incubation by broth double-dilution method; type: functional; outline: as §1
# Staphylococcus aureus [18] = experiment: Antibacterial activity against methicillin-resistant Staphylococcus aureus NRS4 measured after overnight incubation by broth double-dilution method; type: functional; outline: as §1
# Staphylococcus aureus [19] = experiment: Antibacterial activity against methicillin-resistant Staphylococcus aureus NRS51 measured after overnight incubation by broth double-dilution method; type: functional; outline: as §1
# Staphylococcus aureus [20] = experiment: Antibacterial activity against methicillin-resistant Staphylococcus aureus NRS77 measured after overnight incubation by broth double-dilution method; type: functional; outline: as §1
# Staphylococcus aureus [21] = experiment: Antibacterial activity against methicillin-resistant Staphylococcus aureus S14 measured after overnight incubation by broth double-dilution method; type: functional; outline: as §1
# Staphylococcus aureus [22] = experiment: Antibacterial activity against methicillin-resistant Staphylococcus aureus S17 measured after overnight incubation by broth double-dilution method; type: functional; outline: as §1
# Staphylococcus aureus [23] = experiment: Antibacterial activity against methicillin-resistant Staphylococcus aureus S22 measured after overnight incubation by broth double-dilution method; type: functional; outline: as §1
# Staphylococcus aureus [24] = experiment: Antibacterial activity against methicillin-resistant Staphylococcus aureus S24 measured after overnight incubation by broth double-dilution method; type: functional; outline: as §1
# Staphylococcus aureus [25] = experiment: Antibacterial activity against methicillin-resistant Staphylococcus aureus USA100 measured after overnight incubation by broth double-dilution method; type: functional; outline: as §1
# Staphylococcus aureus [26] = experiment: Antibacterial activity against methicillin-resistant Staphylococcus aureus USA200 measured after overnight incubation by broth double-dilution method; type: functional; outline: as §1
# Staphylococcus aureus [27] = experiment: Antibacterial activity against methicillin-resistant Staphylococcus aureus USA300 measured after overnight incubation by broth double-dilution method; type: functional; outline: as §1
# Staphylococcus aureus [28] = experiment: Antibacterial activity against methicillin-resistant Staphylococcus aureus USA600 measured after overnight incubation by broth double-dilution method; type: functional; outline: as §1
# [29] = test system: Staphylococcus epidermidis; experiment: Antibacterial activity against Staphylococcus epidermidis ATCC 35984 measured after overnight incubation by broth double-dilution method; type: functional; conditions: RP62A
# Outline: (§2)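 MIC by broth double-dilution in Mueller-Hinton medium. Re-testing at the time-kill inoculum used 1×10^6 CFU/mL.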
# Enterococcus faecalis [30] = experiment: Antibacterial activity against Enterococcus faecalis ATCC 29212 measured after overnight incubation by broth double-dilution method; type: functional; outline: as §2
# Enterococcus faecalis [31] = experiment: Antibacterial activity against Enterococcus faecalis ATCC 49533 measured after overnight incubation by broth double-dilution method; type: functional; outline: as §2
# Enterococcus faecium = experiment: Antibacterial activity against Enterococcus faecium BM4105-RF measured after overnight incubation by broth double-dilution method; type: functional; outline: as §1
# Enterococcus = experiment: Antibacterial activity against Vancomycin-resistant Enterococcus measured after overnight incubation by broth double-dilution method; type: functional; outline: as §1
# Listeria monocytogenes = experiment: Antibacterial activity against Listeria monocytogenes ATCC 19115 measured after overnight incubation by broth double-dilution method; type: functional; outline: as §2
# [32] = test system: Mycolicibacterium smegmatis; experiment: Antibacterial activity against Mycobacterium smegmatis MC2-155 measured after overnight incubation by broth double-dilution method; type: functional; conditions: str. MC2 155; outline: as §1
# [33] = Cytotoxicity against HEK293 cells assessed as cell death at […] measured after 24 hrs by resazurin dye-based fluorescence analysis relative to untreated control; type: toxicity; conditions: human, hek293, 24 h
smiles,measurement,setting,value
O=c1c2ccccc2sn1CCc1ccccc1,MIC,Staphylococcus aureus [1],3.9 µg/mL
same,MIC,Staphylococcus aureus [2],1 µg/mL
same,MIC,Staphylococcus aureus [3],2 µg/mL
same,MIC,Staphylococcus aureus [4],1 µg/mL
same,MIC,Staphylococcus aureus [5],1 µg/mL
same,MIC,Staphylococcus aureus [6],1 µg/mL
same,MIC,Staphylococcus aureus [7],2 µg/mL
same,MIC,Staphylococcus aureus [8],2 µg/mL
same,MIC,Staphylococcus aureus [9],2 µg/mL
same,MIC,Staphylococcus aureus [10],2 µg/mL
same,MIC,Staphylococcus aureus [11],2 µg/mL
same,MIC,Staphylococcus aureus [12],3.9 µg/mL
same,MIC,Staphylococcus aureus [13],1 µg/mL
same,MIC,Staphylococcus aureus [14],0.5 µg/mL
same,MIC,Staphylococcus aureus [15],1 µg/mL
same,MIC,Staphylococcus aureus [16],1 µg/mL
same,MIC,Staphylococcus aureus [17],1 µg/mL
same,MIC,Staphylococcus aureus [18],2 µg/mL
same,MIC,Staphylococcus aureus [19],2 µg/mL
same,MIC,Staphylococcus aureus [20],2 µg/mL
same,MIC,Staphylococcus aureus [21],0.5 µg/mL
same,MIC,Staphylococcus aureus [22],1 µg/mL
same,MIC,Staphylococcus aureus [23],3.9 µg/mL
same,MIC,Staphylococcus aureus [24],2 µg/mL
same,MIC,Staphylococcus aureus [25],3.9 µg/mL
same,MIC,Staphylococcus aureus [26],2 µg/mL
same,MIC,Staphylococcus aureus [27],2 µg/mL
same,MIC,Staphylococcus aureus [28],3.9 µg/mL
same,MIC,[29],2 µg/mL
same,MIC,Enterococcus faecalis [30],> 125 µg/mL
same,MIC,Enterococcus faecalis [31],> 125 µg/mL
same,MIC,Enterococcus faecium,> 125 µg/mL
same,MIC,Enterococcus,1 µg/mL
same,MIC,Listeria monocytogenes,3.9 µg/mL
same,MIC,[32],2 µg/mL
same,Activity,[33],> 20%
O=c1c2ccccc2sn1C1CCCC1,MIC,Staphylococcus aureus [1],7.8 µg/mL
same,MIC,Staphylococcus aureus [3],2 µg/mL
same,MIC,Staphylococcus aureus [5],2 µg/mL
same,MIC,Staphylococcus aureus [8],3.9 µg/mL
same,MIC,Staphylococcus aureus [11],3.9 µg/mL
same,MIC,Staphylococcus aureus [14],2 µg/mL
same,MIC,Staphylococcus aureus [16],3.9 µg/mL
same,MIC,Staphylococcus aureus [21],0.5 µg/mL
same,MIC,Staphylococcus aureus [23],7.8 µg/mL
same,MIC,Staphylococcus aureus [28],7.8 µg/mL
same,MIC,[29],2 µg/mL
same,MIC,Enterococcus faecalis [30],> 125 µg/mL
same,MIC,Enterococcus faecalis [31],> 125 µg/mL
same,MIC,Enterococcus faecium,> 125 µg/mL
same,MIC,Enterococcus,2 µg/mL
same,MIC,[32],2 µg/mL
same,Activity,[33],> 20%
O=c1c2ccccc2sn1C1CCCCC1,MIC,Staphylococcus aureus [1],7.8 µg/mL
same,MIC,Staphylococcus aureus [2],3.9 µg/mL
same,MIC,Staphylococcus aureus [3],3.8 µg/mL
same,MIC,Staphylococcus aureus [4],2 µg/mL
same,MIC,Staphylococcus aureus [5],2 µg/mL
same,MIC,Staphylococcus aureus [6],3.9 µg/mL
same,MIC,Staphylococcus aureus [7],7.8 µg/mL
same,MIC,Staphylococcus aureus [8],2 µg/mL
same,MIC,Staphylococcus aureus [9],3.9 µg/mL
same,MIC,Staphylococcus aureus [10],3.9 µg/mL
same,MIC,Staphylococcus aureus [11],2 µg/mL
same,MIC,Staphylococcus aureus [12],3.9 µg/mL
same,MIC,Staphylococcus aureus [13],3.9 µg/mL
same,MIC,Staphylococcus aureus [14],2 µg/mL
same,MIC,Staphylococcus aureus [15],3.9 µg/mL
same,MIC,Staphylococcus aureus [16],3.9 µg/mL
same,MIC,Staphylococcus aureus [17],3.9 µg/mL
same,MIC,Staphylococcus aureus [18],3.9 µg/mL
same,MIC,Staphylococcus aureus [19],3.9 µg/mL
same,MIC,Staphylococcus aureus [20],3.9 µg/mL
same,MIC,Staphylococcus aureus [21],0.5 µg/mL
same,MIC,Staphylococcus aureus [22],7.8 µg/mL
same,MIC,Staphylococcus aureus [23],7.8 µg/mL
same,MIC,Staphylococcus aureus [24],3.9 µg/mL
same,MIC,Staphylococcus aureus [25],7.8 µg/mL
same,MIC,Staphylococcus aureus [26],7.8 µg/mL
same,MIC,Staphylococcus aureus [27],7.8 µg/mL
same,MIC,Staphylococcus aureus [28],7.8 µg/mL
same,MIC,[29],2 µg/mL
same,MIC,Enterococcus faecalis [30],> 125 µg/mL
same,MIC,Enterococcus faecalis [31],> 125 µg/mL
same,MIC,Enterococcus faecium,> 125 µg/mL
same,MIC,Enterococcus,2 µg/mL
same,MIC,Listeria monocytogenes,3.9 µg/mL
same,MIC,[32],2 µg/mL
CC(C)Cn1c(=O)c2ccccc2[s+]1[O-] (stereo not drawn),MIC,Staphylococcus aureus [1],> 125 µg/mL
same,MIC,Staphylococcus aureus [2],> 125 µg/mL
same,MIC,Staphylococcus aureus [3],> 125 µg/mL
same,MIC,Staphylococcus aureus [4],> 125 µg/mL
same,MIC,Staphylococcus aureus [5],> 125 µg/mL
same,MIC,Staphylococcus aureus [6],> 125 µg/mL
same,MIC,Staphylococcus aureus [7],> 125 µg/mL
same,MIC,Staphylococcus aureus [8],> 125 µg/mL
same,MIC,Staphylococcus aureus [9],> 125 µg/mL
same,MIC,Staphylococcus aureus [10],> 125 µg/mL
same,MIC,Staphylococcus aureus [11],> 125 µg/mL
same,MIC,Staphylococcus aureus [12],> 125 µg/mL
same,MIC,Staphylococcus aureus [13],> 125 µg/mL
same,MIC,Staphylococcus aureus [14],> 125 µg/mL
same,MIC,Staphylococcus aureus [15],> 125 µg/mL
same,MIC,Staphylococcus aureus [16],> 125 µg/mL
same,MIC,Staphylococcus aureus [17],> 125 µg/mL
same,MIC,Staphylococcus aureus [18],> 125 µg/mL
same,MIC,Staphylococcus aureus [19],> 125 µg/mL
same,MIC,Staphylococcus aureus [20],> 125 µg/mL
same,MIC,Staphylococcus aureus [21],> 125 µg/mL
same,MIC,Staphylococcus aureus [22],> 125 µg/mL
same,MIC,Staphylococcus aureus [23],> 125 µg/mL
same,MIC,Staphylococcus aureus [24],> 125 µg/mL
same,MIC,Staphylococcus aureus [25],> 125 µg/mL
same,MIC,Staphylococcus aureus [26],> 125 µg/mL
same,MIC,Staphylococcus aureus [27],> 125 µg/mL
same,MIC,Staphylococcus aureus [28],> 125 µg/mL
same,MIC,[29],> 125 µg/mL
same,MIC,Enterococcus faecalis [30],> 125 µg/mL
same,MIC,Enterococcus faecalis [31],> 125 µg/mL
same,MIC,Enterococcus faecium,> 125 µg/mL
same,MIC,Enterococcus,> 125 µg/mL
same,MIC,Listeria monocytogenes,> 125 µg/mL
same,MIC,[32],> 125 µg/mL
